Screening data: PubChem BioAssay, several laboratories
Most compounds without a hit are left out; they make up all but 4.9% or so of the library.
NF-kB neuron act – compounds increasing NF-kB expression in human neuronal cells | NF-kB reporter expression; stronger effect = higher value | fold change at 12.5 µM | actives 1.6% (n = 190,000) | AID 1239; in the data active means fold change above about 3.3
STAT3 blocker – STAT3 signaling inhibition | U3A cells, IL-6 STAT3-luciferase reporter, luminescence; host cell line lacks STAT1 | inhibition, % at 5.5 µM | actives 0.89% (n = 190,000);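 active means inhibition above the mean inhibition across all screened compounds plus 3 SD, cut at about 44% in these data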;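 further: 0% = DMSO only wells and 100% = 100 µM nifuroxazide control wells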
STAT1 activator – activators of IFN-gamma induced STAT1 signaling | activation (% of control), % at 5.5 µM | NIH 3T3 STAT1-luciferase reporter, luminescence; 100% = IFN-gamma alone, no compound | actives 2.6% (n = 200,000) | AID 932;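 active means activation above the screen-wide mean activation plus 3 SD, cut at about 130% in these data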;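 further: raw ratio to IFN-gamma control signal so 100% means no change and 0% no light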
STAT3 act – STAT3 signaling activation; activation (% of control), % at 5.6 µM; U3A cells, IL-6 STAT3-luciferase reporter, luminescence; 100% = signal with IL-6 EC80 alone; actives 0.91% (n = 190,000);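 active means activation above the screen-wide mean of compound activation plus 3 SD, cut at about 130% in these data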;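 further: 0% = background luminescence of wells with medium and substrate only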
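Test system: STAT3-luciferase reporter U3A cells; Detection: reporter luminescence signal; Times: 1 h compound pre-exposure, 6 h IL-6 stimulation, 37 °C; Benchmarks: IL-6-only high control; Also added: IL-6 stimulus at 33 ng/mL final.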
STAT1 blocker – STAT1 signaling inhibition | NIH 3T3 STAT1-luciferase reporter, IFN-gamma, luminescence | inhibition, % at 5.5 µM | actives 0.35% (n = 200,000);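 active means inhibition above a set limit, the mean inhibition across all tested compounds plus 3 SD, cut at about 34% in these data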;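 further: 0% = IFN-gamma with DMSO and 100% = IFN-gamma with 300 µM nifuroxazide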
APP 5'UTR act – activates APP 5'UTR luciferase reporter; SH-SY5Y APP 5'UTR luciferase reporter, luminescence; zero percent = DMSO vehicle wells; activation, % at 2 µM; AID 1276; actives 1% (n = 190,000);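 active means activation above a set limit, based on mean plus 3 SD of controls, cut at about 140% in these data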
Active calls of the source: *.

For O=S(=O)(c1ccccc1)n1cc(-c2ccccn2)c(N2CCOCC2)n1 the results were NF-kB neuron act 1.1, STAT3 blocker 0, STAT1 activator 104, STAT3 act 102, STAT1 blocker -5 and APP 5'UTR act 213*.
`N=C1/C(=C\c2ccc(OCc3ccccc3)cc2)C(=O)N=C2SC(N3CCCC3)=NN12` gave NF-kB neuron act 1.6, STAT1 activator 105, STAT1 blocker -7 and APP 5'UTR act 7.
`CCN1CCN(CCOc2cccc(Oc3ccccc3)c2)CC1` gave NF-kB neuron act 1.1, STAT3 blocker -1, STAT1 activator 100, STAT3 act 104, STAT1 blocker -2 and APP 5'UTR act -16.
O=C(c1cc2ccccc2[nH]1)N1CCOCC1 was read as NF-kB neuron act 1.2, STAT3 blocker -39, STAT1 activator 98, STAT3 act 135*, STAT1 blocker 2 and APP 5'UTR act 17.
Screening O=C(O)c1cc(N/N=C/c2ccc3c(c2)OCO3)ccc1Cl returned NF-kB neuron act 1.1, STAT3 blocker -16, STAT1 activator 82, STAT3 act 122, STAT1 blocker 19 and APP 5'UTR act 121.
`COc1ccc(-c2nnc(SCC(=O)Nc3ccccc3OC)o2)cc1` gave NF-kB neuron act 4.1*, STAT3 blocker -12, STAT1 activator 101, STAT3 act 113, STAT1 blocker -1 and APP 5'UTR act 117.
`Cc1ccc(-n2nc(C)c3c2OC(N)=C(C#N)C3c2ccc(C)o2)cc1` (stereo not drawn) gave NF-kB neuron act 0.9, STAT3 blocker -29, STAT1 activator 99, STAT3 act 126, STAT1 blocker -8 and APP 5'UTR act -2.
Screening Cn1nnc2cc(C(=O)Nc3cccnc3)ccc21 returned NF-kB neuron act 1.2, STAT3 blocker 22, STAT1 activator 107, STAT3 act 85, STAT1 blocker -8 and APP 5'UTR act 19.
C/C(=N/NC(=O)c1cnccn1)c1cccs1 was read as NF-kB neuron act 2, STAT3 blocker -2, STAT1 activator 135*, STAT3 act 103, STAT1 blocker -39 and APP 5'UTR act 27.
Screening Cc1ccsc1/C=N/NC(=O)c1cccs1 returned NF-kB neuron act 2.1, STAT3 blocker 5, STAT1 activator 134*, STAT3 act 95, STAT1 blocker -37 and APP 5'UTR act 29.
Screening O=C(NCc1ccco1)Nc1ccc(Br)cc1Cl returned NF-kB neuron act 1.7, STAT3 blocker 24, STAT1 activator 133*, STAT3 act 82, STAT1 blocker -36 and APP 5'UTR act 43.
Screening O=C(Nc1ccccc1C(=O)N/N=C/c1ccncc1)c1ccccc1 returned NF-kB neuron act 1.3, STAT3 blocker 67*, STAT1 activator 50, STAT3 act 45, STAT1 blocker 54* and APP 5'UTR act 16.
Cn1cnnc1SC/C(O)=C(\C#N)c1nc2ccccc2[nH]1 was read as NF-kB neuron act 1.1, STAT3 blocker -4, STAT1 activator 94, STAT3 act 103, STAT1 blocker 7 and APP 5'UTR act -8.
`CC1CN(C(=O)c2ccc(COc3ccc(C(C)C)cc3)o2)CC(C)O1` (stereo not drawn) gave NF-kB neuron act 1.8, STAT3 blocker -28, STAT1 activator 129*, STAT3 act 133*, STAT1 blocker -33 and APP 5'UTR act 22.
`N#CCn1cnc2sc(-c3ccccc3)cc2c1=O` gave NF-kB neuron act 1.7, STAT3 blocker 11, STAT1 activator 123, STAT3 act 94, STAT1 blocker -27 and APP 5'UTR act 19.
Screening COc1cccc(Cn2c(C3CC3)nc3ccc(NC(=O)c4ccco4)cc3c2=O)c1 returned NF-kB neuron act 0.79, STAT3 blocker 22, STAT1 activator 111, STAT3 act 83, STAT1 blocker -12 and APP 5'UTR act 31.
For Cc1ccc(C(=O)C2CCN(CC(=O)Nc3nc(C)cs3)CC2)cc1 the results were NF-kB neuron act 1.6, STAT3 blocker 10, STAT1 activator 97, STAT3 act 98, STAT1 blocker 3 and APP 5'UTR act 15.
CC1CN(c2ncnc3c2cnn3-c2ccc(Cl)cc2)CC(C)O1 (stereo not drawn) was read as NF-kB neuron act 1.5, STAT3 blocker 18, STAT1 activator 147*, STAT3 act 92, STAT1 blocker -52 and APP 5'UTR act 47.
Screening Cc1ccc(N2C(=O)CC(c3c[nH]c4ccccc34)C2=O)cc1 (stereo not drawn) returned NF-kB neuron act 1.8, STAT3 blocker 6, STAT1 activator 96, STAT3 act 96, STAT1 blocker 3 and APP 5'UTR act 1.
N/C(=N\OC(=O)Cc1cccc2ccccc12)c1ccccn1 was read as NF-kB neuron act 6.1*, STAT3 blocker -1, STAT1 activator 123, STAT3 act 107, STAT1 blocker -25 and APP 5'UTR act 109.
`Clc1ccc(-n2nnc(-c3nccs3)n2)cc1Cl` gave NF-kB neuron act 4.8*, STAT1 activator 98, STAT1 blocker 4 and APP 5'UTR act 199*.
`Cc1ccc(-c2csc(NC(=O)/C=C/c3ccco3)c2C(=O)O)cc1` gave NF-kB neuron act 1.7, STAT3 blocker 11, STAT1 activator 138*, STAT3 act 98, STAT1 blocker -41 and APP 5'UTR act 63.
`O=C1C(=O)N(O)C2CCCCC2N1O` (stereo not drawn) gave NF-kB neuron act 0.95, STAT3 blocker -6, STAT1 activator 103, STAT3 act 101, STAT1 blocker -3 and APP 5'UTR act 1.
O=C(NCC1CCCO1)c1ccc2c(=O)n(Cc3ccco3)c(SCC(=O)N3CCCC3)nc2c1 (stereo not drawn) was read as NF-kB neuron act 0.6, STAT3 blocker 19, STAT1 activator 68, STAT3 act 93, STAT1 blocker 35* and APP 5'UTR act 17.
Screening CCOC(=O)c1sc(=NC(=O)c2cc(OC)c(OC)c(OC)c2)n(C)c1C returned NF-kB neuron act 1.1, STAT3 blocker 22, STAT1 activator 99, STAT3 act 87, STAT1 blocker 1 and APP 5'UTR act -9.
`O=C(NCCSc1ccccn1)c1ccc(Cl)cc1` gave NF-kB neuron act 6.1*, STAT3 blocker 27, STAT1 activator 121, STAT3 act 79, STAT1 blocker -24 and APP 5'UTR act 209*.
